ChEMBL document CHEMBL3808334, “Synthesis and in vitro evaluation of novel triazine analogues as anticancer agents and their interaction studies with bovine serum albumin” (Eur J Med Chem, 2016)

What was measured:
Type in all cases: functional
[1] = Growth inhibition of human SKOV3 cells assessed as cell growth at 10^-5 M incubated for 48 hrs by sulforhodamine B assay; conditions: SK-OV-3, 48 h, read-out: Activity
MDA-MB-468 = assay: Growth inhibition of human MDA-MB-468 cells assessed as cell growth at 10^-8 M incubated for 48 hrs by sulforhodamine B assay; conditions: MDA-MB-468, 48 h, read-out: Activity
[2] = Growth inhibition of human TK10 cells assessed as cell growth at 10^-5 M incubated for 48 hrs by sulforhodamine B assay; conditions: TK-10, 48 h, read-out: Activity
NCI-H226 = assay: Growth inhibition of human NCI-H226 cells assessed as cell growth at 10^-4 M incubated for 48 hrs by sulforhodamine B assay; conditions: NCI-H226, 48 h, read-out: Activity
[3] = Growth inhibition of human SF268 cells assessed as cell growth at 10^-7 M incubated for 48 hrs by sulforhodamine B assay; conditions: SF-268, 48 h, read-out: Activity
U-251 [4] = assay: Growth inhibition of human U251 cells assessed as cell growth at 10^-7 M incubated for 48 hrs by sulforhodamine B assay; conditions: U-251, 48 h, read-out: Activity
MDA-MB-435 = assay: Growth inhibition of human MDA-MB-435 cells assessed as cell growth at 10^-4 M incubated for 48 hrs by sulforhodamine B assay; conditions: MDA-MB-435, 48 h, read-out: Activity
SK-MEL-28 = assay: Growth inhibition of human SK-MEL-28 cells assessed as cell growth at 10^-4 M incubated for 48 hrs by sulforhodamine B assay; conditions: SK-MEL-28, 48 h, read-out: Activity
[5] = Growth inhibition of human UACC62 cells assessed as cell growth at 10^-4 M incubated for 48 hrs by sulforhodamine B assay; conditions: UACC-62, 48 h, read-out: Activity
NCI/ADR-RES = assay: Growth inhibition of human NCI/ADR-RES cells assessed as cell growth at 10^-4 M incubated for 48 hrs by sulforhodamine B assay; conditions: read-out: Activity
786-0 [6] = assay: Growth inhibition of human 786-0 cells assessed as cell growth at 10^-4 M incubated for 48 hrs by sulforhodamine B assay; conditions: 786-0, 48 h, read-out: Activity
Method in brief: (§1)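 Five-dose assay: five concentrations from 10-fold or ½-log serial dilutions. Cells are plated at 5,000–40,000 per well according to doubling time, grown 24 h, then exposed 48 h at 37 °C, 5% CO₂. Fixed with cold 50% TCA (final addition) for 60 min at 4 °C and stained with 0.4% SRB in 1% acetic acid. Bound dye is solubilized in 10 mM Tris base and read at 515 nm. GI₅₀ is where [(Ti−Tz)/(C−Tz)]×100 = 50, with a time-zero plate as Tz.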

[7] = Growth inhibition of human UACC62 cells assessed as cell growth at 10^-7 M incubated for 48 hrs by sulforhodamine B assay; conditions: UACC-62, 48 h, read-out: Activity
[8] = Growth inhibition of human OVCAR8 cells assessed as cell growth at 10^-7 M incubated for 48 hrs by sulforhodamine B assay; conditions: OVCAR-8, 48 h, read-out: Activity
[9] = Growth inhibition of human IGROV1 cells assessed as cell growth at 10 uM incubated for 48 hrs by sulforhodamine B assay; conditions: IGROV-1, 48 h, read-out: Activity
[10] = Growth inhibition of human OVCAR5 cells assessed as cell growth at 10 uM incubated for 48 hrs by sulforhodamine B assay; conditions: OVCAR-5, 48 h, read-out: Activity
[11] = Growth inhibition of human UO31 cells assessed as cell growth at 10 uM incubated for 48 hrs by sulforhodamine B assay; conditions: UO-31, 48 h, read-out: Activity
A549 = assay: Growth inhibition of human A549/ATCC cells assessed as cell growth at 10^-8 M incubated for 48 hrs by sulforhodamine B assay; conditions: A549, 48 h, read-out: Activity; method in brief: as §1
[12] = Growth inhibition of human HCT116 cells assessed as cell growth at 10^-6 M incubated for 48 hrs by sulforhodamine B assay; conditions: HCT-116, 48 h, read-out: Activity
Method in brief: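 Cells seeded at 5,000–40,000/well according to doubling time and preincubated 24 h at 37 °C, 5% CO2. Time-zero plates were TCA-fixed. DMSO concentrate was diluted in medium with 50 µg/ml gentamicin to give five concentrations (10-fold or ½ log steps), then exposed 48 h. Cells were TCA-fixed, stained with 0.4% SRB and read at 515 nm. Percent growth was taken against time-zero and control; GI50, TGI and LC50 derived.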

Malme-3M = assay: Growth inhibition of human MALME-3M cells assessed as cell growth at 10^-6 M incubated for 48 hrs by sulforhodamine B assay; conditions: read-out: Activity
[13] = Growth inhibition of human UACC62 cells assessed as cell growth at 10^-6 M incubated for 48 hrs by sulforhodamine B assay; conditions: UACC-62, 48 h, read-out: Activity
786-0 [14] = assay: Growth inhibition of human 786-0 cells assessed as cell growth at 10^-6 M incubated for 48 hrs by sulforhodamine B assay; conditions: 786-0, 48 h, read-out: Activity; method in brief: as §1
T47D = assay: Growth inhibition of human T47D cells assessed as cell growth at 10^-6 M incubated for 48 hrs by sulforhodamine B assay; conditions: read-out: Activity
[15] = Growth inhibition of human HOP62 cells assessed as cell growth at 10^-5 M incubated for 48 hrs by sulforhodamine B assay; conditions: HOP-62, 48 h, read-out: Activity
[16] = Growth inhibition of human HOP92 cells assessed as cell growth at 10^-5 M incubated for 48 hrs by sulforhodamine B assay; conditions: HOP-92, 48 h, read-out: Activity
[17] = Growth inhibition of human SF539 cells assessed as cell growth at 10^-5 M incubated for 48 hrs by sulforhodamine B assay; conditions: SF-539, 48 h, read-out: Activity
CCRF-CEM = assay: Growth inhibition of human CCRF-CEM cells assessed as cell growth at 10 uM incubated for 48 hrs by sulforhodamine B assay; conditions: read-out: Activity
Method in brief: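 One-dose screen at 10 µM final. Cells are plated at 5,000–40,000 per well according to doubling time and preincubated 24 h at 37 °C, 5% CO₂. Compound (DMSO stock diluted in medium with 50 µg/ml gentamicin) is then added for 48 h. Growth percent is read by sulforhodamine B staining, absorbance at 515 nm.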

[18] = Growth inhibition of human HL-60(TB) cells assessed as cell growth at 10 uM incubated for 48 hrs by sulforhodamine B assay; conditions: HL-60, 48 h, read-out: Activity
SK-MEL-5 = assay: Growth inhibition of human SK-MEL-5 cells assessed as cell growth at 10^-5 M incubated for 48 hrs by sulforhodamine B assay; conditions: SK-MEL-5, 48 h, read-out: Activity
[19] = Growth inhibition of human OVCAR4 cells assessed as cell growth at 10^-5 M incubated for 48 hrs by sulforhodamine B assay; conditions: OVCAR-4, 48 h, read-out: Activity
U-251 [20] = assay: Growth inhibition of human U251 cells assessed as cell growth at 10 uM incubated for 48 hrs by sulforhodamine B assay; conditions: U-251, 48 h, read-out: Activity

Structure (SMILES) | growth at 10 µM [1] [%] | growth at 0.01 µM (MDA-MB-468) [%] | growth at 10 µM [2] [%] | growth at 100 µM (NCI-H226) [%] | growth at 0.1 µM [3] [%] | growth at 0.1 µM (U-251 [4]) [%] | growth at 100 µM (MDA-MB-435) [%] | growth at 100 µM (SK-MEL-28) [%] | growth at 100 µM [5] [%] | growth at 100 µM (NCI/ADR-RES) [%] | growth at 100 µM (786-0 [6]) [%] | growth at 0.1 µM [7] [%] | growth at 0.1 µM [8] [%] | growth at 10 µM [9] [%] | growth at 10 µM [10] [%] | growth at 10 µM [11] [%] | growth at 0.01 µM (A549) [%] | growth at 1 µM [12] [%] | growth at 1 µM (Malme-3M) [%] | growth at 1 µM [13] [%] | also measured
Fc1ccc(-c2nc(Nc3ccc(-c4nc5ccccc5[nH]4)cc3)nc(N3CCOCC3)n2)cc1 | -35 | 97 | -7 | -50 | 96 | 102 | -42 | -36 | -45 | -13 | -68 | 91 | 104 | 33.7 | 66.3 | -43.5 | 95 | 102 | 104 | 86 | growth at 1 µM (786-0 [14]): 73%; growth at 1 µM (T47D): 88%; growth at 10 µM [15]: -34%; growth at 10 µM [16]: -67%; growth at 10 µM [17]: -60%; growth at 10 µM (CCRF-CEM): -1.84%; growth at 10 µM [18]: -46%; growth at 10 µM (SK-MEL-5): -87%; growth at 10 µM [19]: 3%; growth at 10 µM (U-251 [20]): 6.38%
c1ccc2[nH]c(-c3ccc(Nc4nc(N5CCCCC5)nc(N5CCOCC5)n4)cc3)nc2c1 | -37 | 104 | -4 | -36 | 98 | 97 | -29 | -54 | -38 | -10 | -87 | 96 | 96 | 51.3 | 73.9 | -37.8 | 94 | 95 | 98 | 92 | growth at 1 µM (786-0 [14]): 79%; growth at 1 µM (T47D): 90%; growth at 10 µM [15]: -52%; growth at 10 µM [16]: -54%; growth at 10 µM [17]: -28%; growth at 10 µM (CCRF-CEM): 8.74%; growth at 10 µM [18]: -22.7%; growth at 10 µM (SK-MEL-5): -90%; growth at 10 µM [19]: 22%; growth at 10 µM (U-251 [20]): 8.02%
c1ccc(-c2nc(Nc3ccc(-c4nc5ccccc5[nH]4)cc3)nc(N3CCOCC3)n2)cc1 | -62 | 96 | -87 | -59 | 92 | 110 | -86 | -72 | -75 | -33 | -71 | 97 | 104 | -38.1 | 0.63 | -60.6 | 103 | 16 | 103 | 84 | growth at 1 µM (786-0 [14]): 9%; growth at 1 µM (T47D): 78%; growth at 10 µM [15]: -74%; growth at 10 µM [16]: -75%; growth at 10 µM [17]: -84%; growth at 10 µM (CCRF-CEM): -15.7%; growth at 10 µM [18]: -32.7%; growth at 10 µM (SK-MEL-5): -92%; growth at 10 µM [19]: -97%; growth at 10 µM (U-251 [20]): -67.5%
Clc1ccc(-c2nc(Nc3ccc(-c4nc5ccccc5[nH]4)cc3)nc(N3CCOCC3)n2)cc1 | -96 | 99 | -96 | -25 | 96 | 103 | -49 | -24 | -13 | -7 | -21 | 93 | 103 | -71.2 | -74.7 | -87.6 | 96 | -80 | 111 | -53 | growth at 1 µM (786-0 [14]): -78%; growth at 1 µM (T47D): 19%; growth at 10 µM [15]: -77%; growth at 10 µM [16]: -90%; growth at 10 µM [17]: -87%; growth at 10 µM (CCRF-CEM): -91.5%; growth at 10 µM [18]: -81.4%; growth at 10 µM (SK-MEL-5): -94%; growth at 10 µM [19]: -86%; growth at 10 µM (U-251 [20]): -93%
